Activity calls are given as the source filed them. The rule behind the calls is not given here.
Target: T1, Adenosine receptor A1 (Homo sapiens) (UniProt P30542)
T1 sequence (whole entry): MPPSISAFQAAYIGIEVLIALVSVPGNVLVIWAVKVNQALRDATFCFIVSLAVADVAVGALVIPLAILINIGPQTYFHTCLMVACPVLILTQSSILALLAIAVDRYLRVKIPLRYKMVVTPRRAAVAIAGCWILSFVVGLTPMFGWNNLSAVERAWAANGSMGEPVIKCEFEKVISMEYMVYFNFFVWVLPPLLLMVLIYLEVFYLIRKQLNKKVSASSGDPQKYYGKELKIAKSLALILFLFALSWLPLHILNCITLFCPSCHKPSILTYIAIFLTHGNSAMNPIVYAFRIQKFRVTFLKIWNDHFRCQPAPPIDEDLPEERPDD
Test: Agonist activity at human A1 receptor expressed in CHO cells assessed as stimulation of ERK1/2 phosphorylation at 3 to 10 uM after 5 mins by Alpha-Screen assay
Format: functional, cell-based
Summary of the method: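 Flp-In CHO cells stably expressing human A1R, serum-starved overnight and pretreated with 1 U/mL ADA for 30 min. Compound (3 and 10 μM) applied alone, 5 min at 37 °C. Intrinsic agonism measured as ERK1/2 phosphorylation by SureFire AlphaScreen, with 3% FBS as positive control. Two to three experiments in triplicate.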

Q: With `Cc1sc(N)c(C(=O)c2ccc(Cl)cc2)c1-c1cccc(C(F)(F)F)c1` as the molecule, how does the Activity read?
A: Active

Q: `Cc1sc(N)c(C(=O)c2ccccc2)c1-c1cccc(C(F)(F)F)c1` was tested. Which Activity did it give?
A: Active

Target: T1, Adenosine receptor A1 (Homo sapiens)
Test: Agonist activity at human A1 receptor expressed in CHO cells assessed as enhancement of R-PIA mediated ERK1/2 phosphorylation at 3 uM after 5 mins by Alpha-Screen assay
Format: functional, cell-based
Summary of the method: (§1)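 Flp-In CHO cells stably expressing human A1R, 30000/well, serum-starved overnight, then 1 U/mL ADA for 30 min. Test compound (3 or 10 μM) added 5 min before an EC50 concentration of R-PIA (determined same day), then a further 5 min at 37 °C. pERK1/2 read by SureFire AlphaScreen. Mean of two to three experiments in triplicate.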

Q: For `Cc1sc(N)c(C(=O)c2ccc(Cl)c(Cl)c2)c1-c1cc(C(F)(F)F)cc(C(F)(F)F)c1`, which Activity is on record?
A: 78%

Q: Which Activity does the source give for `Cc1ccc(C(=O)c2c(N)sc(C)c2-c2cc(C(F)(F)F)cc(C(F)(F)F)c2)cc1` here?
A: 92%

Q: `Cc1sc(N)c(C(=O)c2ccc(Cl)cc2)c1-c1cccc(C(F)(F)F)c1` was tested. Which Activity did it give?
A: 94%

Q: With `Cc1sc(N)c(C(=O)c2ccc(Cl)c(Cl)c2)c1-c1cccc(C(F)(F)F)c1` as the molecule, how does the Activity read?
A: 73%

Q: Which Activity does the source give for `Cc1sc(N)c(C(=O)c2ccccc2)c1-c1cc(C(F)(F)F)cc(C(F)(F)F)c1` here?
A: 83%

Q: For `Nc1scc(-c2cccc(C(F)(F)F)c2)c1C(=O)c1ccc(Cl)c(Cl)c1`, which Activity is on record?
A: 88%

Q: With `Cc1sc(N)c(C(=O)c2cccc(C(F)(F)F)c2)c1-c1cc(C(F)(F)F)cc(C(F)(F)F)c1` as the molecule, how does the Activity read?
A: 84%

Q: Which Activity does the source give for `Cc1sc(N)c(C(=O)c2ccc(Cl)cc2)c1-c1cc(C(F)(F)F)cc(C(F)(F)F)c1` here?
A: 84%

Q: How did the Activity turn out when `Nc1scc(-c2cccc(C(F)(F)F)c2)c1C(=O)c1cccc(C(F)(F)F)c1` was run?
A: 93%

Q: `Nc1scc(-c2cc(C(F)(F)F)cc(C(F)(F)F)c2)c1C(=O)c1cccc(C(F)(F)F)c1` was tested. Which Activity did it give?
A: 90%

Q: For `Cc1sc(N)c(C(=O)c2ccccc2)c1-c1cccc(C(F)(F)F)c1`, which Activity is on record?
A: 77%

Q: How did the Activity turn out when `Cc1ccc(C(=O)c2c(-c3cccc(C(F)(F)F)c3)csc2N)cc1` was run?
A: 85%

Q: For `Cc1ccc(C(=O)c2c(-c3cc(C(F)(F)F)cc(C(F)(F)F)c3)csc2N)cc1`, which Activity is on record?
A: 86%

Q: Which Activity does the source give for `Cc1ccc(C(=O)c2c(N)sc(C)c2-c2cccc(C(F)(F)F)c2)cc1` here?
A: 86%

Q: For `Cc1sc(N)c(C(=O)c2cccc(C(F)(F)F)c2)c1-c1cccc(C(F)(F)F)c1`, which Activity is on record?
A: 90%

Q: With `Nc1scc(-c2cc(C(F)(F)F)cc(C(F)(F)F)c2)c1C(=O)c1ccc(Cl)c(Cl)c1` as the molecule, how does the Activity read?
A: 90%

Target: T1, Adenosine receptor A1 (Homo sapiens)
Test: Agonist activity at human A1 receptor expressed in CHO cells assessed as enhancement of R-PIA mediated ERK1/2 phosphorylation at 10 uM after 5 mins by Alpha-Screen assay
Format: functional, cell-based
Summary of the method: as §1

Q: With `Cc1sc(N)c(C(=O)c2ccc(Cl)c(Cl)c2)c1-c1cc(C(F)(F)F)cc(C(F)(F)F)c1` as the molecule, how does the Activity read?
A: 84%

Q: With `Cc1ccc(C(=O)c2c(N)sc(C)c2-c2cc(C(F)(F)F)cc(C(F)(F)F)c2)cc1` as the molecule, how does the Activity read?
A: 80%

Q: For `Cc1sc(N)c(C(=O)c2ccc(Cl)cc2)c1-c1cccc(C(F)(F)F)c1`, which Activity is on record?
A: 94%

Q: How did the Activity turn out when `Cc1sc(N)c(C(=O)c2ccc(Cl)c(Cl)c2)c1-c1cccc(C(F)(F)F)c1` was run?
A: 75%

Q: Which Activity does the source give for `Cc1sc(N)c(C(=O)c2ccccc2)c1-c1cc(C(F)(F)F)cc(C(F)(F)F)c1` here?
A: 95%

Q: Which Activity does the source give for `Nc1scc(-c2cccc(C(F)(F)F)c2)c1C(=O)c1ccc(Cl)c(Cl)c1` here?
A: 88%

Q: For `Cc1sc(N)c(C(=O)c2cccc(C(F)(F)F)c2)c1-c1cc(C(F)(F)F)cc(C(F)(F)F)c1`, which Activity is on record?
A: 84%

Q: Which Activity does the source give for `Cc1sc(N)c(C(=O)c2ccc(Cl)cc2)c1-c1cc(C(F)(F)F)cc(C(F)(F)F)c1` here?
A: 88%

Q: How did the Activity turn out when `Nc1scc(-c2cccc(C(F)(F)F)c2)c1C(=O)c1cccc(C(F)(F)F)c1` was run?
A: 94%

Q: With `Nc1scc(-c2cc(C(F)(F)F)cc(C(F)(F)F)c2)c1C(=O)c1cccc(C(F)(F)F)c1` as the molecule, how does the Activity read?
A: 84%

Q: With `Cc1sc(N)c(C(=O)c2ccccc2)c1-c1cccc(C(F)(F)F)c1` as the molecule, how does the Activity read?
A: 73%

Q: For `Cc1ccc(C(=O)c2c(-c3cccc(C(F)(F)F)c3)csc2N)cc1`, which Activity is on record?
A: 83%

Q: Which Activity does the source give for `Cc1ccc(C(=O)c2c(-c3cc(C(F)(F)F)cc(C(F)(F)F)c3)csc2N)cc1` here?
A: 87%

Q: `Cc1ccc(C(=O)c2c(N)sc(C)c2-c2cccc(C(F)(F)F)c2)cc1` was tested. Which Activity did it give?
A: 90%

Q: For `Cc1sc(N)c(C(=O)c2cccc(C(F)(F)F)c2)c1-c1cccc(C(F)(F)F)c1`, which Activity is on record?
A: 86%

Q: For `Nc1scc(-c2cc(C(F)(F)F)cc(C(F)(F)F)c2)c1C(=O)c1ccc(Cl)c(Cl)c1`, which Activity is on record?
A: 90%

Target: T1, Adenosine receptor A1 (Homo sapiens)
Test: Positive allosteric modulation at human A1 receptor expressed in CHO cells assessed as inhibition of forskolin-stimulated cAMP accumulation after 30 mins by Alpha-Screen assay
Format: functional, cell-based
Summary of the method: (§2)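 Serum-starved CHO-FlpIn hA1R cells were preincubated 30 min in phenol red-free DMEM with 0.1% BSA, 1 U/mL ADA and 500 μM IBMX. They were then treated with 10 μM forskolin plus R-PIA and/or modulator for 30 min at 37 °C, and cAMP was read by AlphaScreen. Data were normalized to 10 μM forskolin and fitted to an operational model of allosterism. Three experiments in duplicate.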

Q: For `Cc1sc(N)c(C(=O)c2ccccc2)c1-c1cccc(C(F)(F)F)c1`, which Activity is on record?
A: Active

Target: T1, Adenosine receptor A1 (Homo sapiens)
Test: Positive allosteric modulation at human A1 receptor expressed in CHO cells assessed as enhancement of R-PIA-mediated inhibition of forskolin-stimulated cAMP accumulation after 30 mins by Alpha-Screen assay
Format: functional, cell-based
Summary of the method: as §2

Q: With `Cc1sc(N)c(C(=O)c2ccc(Cl)cc2)c1-c1cccc(C(F)(F)F)c1` as the molecule, how does the Activity read?
A: Active

Q: Which Activity does the source give for `Cc1sc(N)c(C(=O)c2ccccc2)c1-c1cccc(C(F)(F)F)c1` here?
A: Active
